# In ChEMBL document CHEMBL1155751, “Two phenanthraquinones from Dendrobium moniliforme” (J Nat Prod, 2001):
# Active and inactive are the calls of the source. The calls are words filed in the database; no cut-off is given here.
# How the values were obtained:
# Mast cell [1] = test: Inhibition of secretagogue-induced histamine release in Sprague-Dawley rat peritoneal mast cells at 30 uM […] secretagogue challenge measured after 15 mins; type: functional; conditions: read-out: INH, in the assay text read “3 mins before” for “30 mins before”
# Method in brief: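 Peritoneal mast cells came from exsanguinated Sprague-Dawley rats by heparinized Tyrode's lavage, purified through 38% BSA, and resuspended at (1-1.5) × 10^6 cells/mL in Tyrode's with 0.1% BSA. Supernatant β-glucuronidase was read at 550 nm (phenolphthalein glucuronide, pH 4.5) and histamine by o-phthaldialdehyde fluorescence at 350/450 nm. Release is % of the Triton X-100 total.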
# N9 [2] = test: Antiinflammatory activity in mouse N9 cells assessed as inhibition of LPS and IFN-gamma-induced nitrite formation at 3 uM treated 1 hr before LPS and IFN-gamma challenge measured after 24 hrs by Griess reaction; conditions: N9, read-out: INH
# N9 [3] = test: Antiinflammatory activity in mouse N9 cells assessed as inhibition of LPS and IFN-gamma-induced TNFalpha formation at 3 uM treated 1 hr before LPS and IFN-gamma challenge measured after 24 hrs by ELISA; conditions: N9, read-out: INH
# Neutrophil [4] = test: Inhibition of secretagogue-induced superoxide anion generation in rat neutrophils at 30 uM treated 30 mins before secretagogue challenge measured after 15 mins; type: functional, cell-based
# RAW264.7 [5] = test: Antiinflammatory activity in mouse RAW264.7 cells assessed as LPS-induced nitrite levels at 1 uM treated 1 hr before LPS challenge measured after 24 hrs by Griess reaction (Rvb=46.6 +/- 0.4); type: functional
# Method in brief: (§1)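 RAW 264.7 cells were seeded at 2 × 10^5 cells/well in DMEM with 5% heat-inactivated FBS, penicillin and streptomycin, and left to adhere overnight. Cells got DMSO or compound at 37 °C for 1 h, then 1 µg/mL LPS (E. coli 0111:B4) for 24 h. Medium nitrite was read by Griess (550 nm, NaNO2 standard), TNF-α by ELISA and PGE2 by EIA. Means ± SEM, N = 3-4.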
# RAW264.7 [6] = test: Antiinflammatory activity in mouse RAW264.7 cells assessed as inhibition of LPS-induced prostaglandin E2 formation at 1 uM treated 1 hr before LPS challenge measured after 24 hrs by EIA; type: functional; method in brief: as §1
# Mast cell [7] = test: Inhibition of secretagogue-induced beta-glucuronidase release in Sprague-Dawley rat peritoneal mast cells at 30 uM treated 3 mins before secretagogue challenge measured after 15 mins
# RAW264.7 [8] = test: Antiinflammatory activity in mouse RAW264.7 cells assessed as inhibition of LPS-induced TNFalpha formation at 1 uM treated 1 hr before LPS challenge measured after 24 hrs by ELISA; type: functional; method in brief: as §1
# Neutrophil [9] = test: Inhibition of secretagogue-induced histamine release in rat neutrophils at 30 uM treated 30 mins before secretagogue challenge measured after 15 mins; type: functional, cell-based
# N9 [10] = test: Cytotoxicity against mouse N9 cells assessed as LDH release; type: cell-based
# RAW264.7 [11] = test: Cytotoxicity against mouse RAW264.7 cells assessed as LDH release; type: cell-based
# Neutrophil [12] = test: Inhibition of secretagogue-induced beta-glucuronidase release in rat neutrophils at 30 uM treated 30 mins before secretagogue challenge measured after 15 mins; type: functional, cell-based
# Mast cell [13] = test: Secretagogue-induced histamine release in Sprague-Dawley rat peritoneal mast cells at 30 uM treated 3 mins before secretagogue challenge measured after 15 mins
Compound,inhibition at 30 µM (Mast cell [1]),inhibition at 3 µM (N9 [2]),inhibition at 3 µM (N9 [3]),Activity (Neutrophil [4]),Activity (RAW264.7 [5]),inhibition at 1 µM (RAW264.7 [6]),inhibition at 30 µM (Mast cell [7]),inhibition at 1 µM (RAW264.7 [8]),Activity (Neutrophil [9]),Activity (N9 [10]),Activity (RAW264.7 [11]),Activity (Neutrophil [12]),histamine release at 30 µM (Mast cell [13])
COC1=CC(=O)c2ccc3cc(OC)cc(O)c3c2C1=O [DENBINOBIN],39%,44%,70%,inactive,40.4 µM,43%,40%,62%,inactive,< 10%,< 10%,inactive,
CCN(CC)CCCC(C)Nc1c2ccc(Cl)cc2nc2ccc(OC)cc12 (centres undefined) [QUINACRINE],,,,,,,8.7%,,,,,,18.4%
